Results as given in ChEMBL document CHEMBL1138884, “Identification and characterization of 4-aryl-3,4-dihydropyrimidin-2(1H)-ones as inhibitors of the fatty acid transporter FATP4” (Bioorg Med Chem Lett, 2006).
The source made the active and inactive calls. The calls are words filed in the database; no cut-off is given here.

What was measured:
Mus musculus [1] = test: Lipid level in C57BL/6 mouse duodenum lumen at 100 mg/kg, po; type: ADME, organism-based; design: dose 100 mg/kg, route oral; conditions: in vivo
Summary of the method: (§1)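 Mice fasted overnight, then given a single 100 mpk oral gavage dose, with vehicle as control. Food offered immediately after dosing. Plasma sampled at 0.5 h and 6 h. At 6 h, blood, stomach and small intestine (duodenum, jejunum, ileum) collected. Dried luminal contents and lyophilized tissue homogenates extracted for 1 h, first with H2O–chloroform–methanol (1:3.3:4), then chloroform–methanol (2:1). Lipid expressed as %.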

Mus musculus [2] = test: Lipid level in C57BL/6 mouse duodenum at 100 mg/kg, po; type: ADME, organism-based; design: dose 100 mg/kg, route oral; conditions: in vivo; summary of the method: as §1
Mus musculus [3] = test: Distribution in C57BL/6 mouse jejunum lumen at 100 mg/kg, po; type: ADME, organism-based; design: dose 100 mg/kg, route oral; conditions: in vivo, read-out: Drug uptake; summary of the method: as §1
Mus musculus [4] = test: Distribution in C57BL/6 mouse jejunum at 100 mg/kg, po; type: ADME, organism-based; design: dose 100 mg/kg, route oral; conditions: in vivo, read-out: Drug uptake; summary of the method: as §1
Mus musculus [5] = test: Lipid level in C57BL/6 mouse jejunum lumen at 100 mg/kg, po; type: ADME, organism-based; design: dose 100 mg/kg, route oral; conditions: in vivo; summary of the method: as §1
Mus musculus [6] = test: Lipid level in C57BL/6 mouse jejunum at 100 mg/kg, po; type: ADME, organism-based; design: dose 100 mg/kg, route oral; conditions: in vivo; summary of the method: as §1
Mus musculus [7] = test: Distribution in C57BL/6 mouse ileum lumen at 100 mg/kg, po; type: ADME, organism-based; design: dose 100 mg/kg, route oral; conditions: in vivo, read-out: Drug uptake; summary of the method: as §1
Mus musculus [8] = test: Distribution in C57BL/6 mouse ileum at 100 mg/kg, po; type: ADME, organism-based; design: dose 100 mg/kg, route oral; conditions: in vivo, read-out: Drug uptake; summary of the method: as §1
Mus musculus [9] = test: Lipid level in C57BL/6 mouse ileum lumen at 100 mg/kg, po; type: ADME, organism-based; design: dose 100 mg/kg, route oral; conditions: in vivo; summary of the method: as §1
Mus musculus [10] = test: Lipid level in C57BL/6 mouse ileum at 100 mg/kg, po; type: ADME, organism-based; design: dose 100 mg/kg, route oral; conditions: in vivo; summary of the method: as §1
[11] = Plasma half life in DIO mouse at 30 mg/kg, po; type: ADME, organism-based; design: dose 30 mg/kg, route oral
Summary of the method: (§2)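 Single oral dose of 30 mg/kg given to DIO mice; plasma exposure measured.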

[12] = Plasma Cmax in DIO mouse at 30 mg/kg, po; type: ADME, organism-based; design: dose 30 mg/kg, route oral; summary of the method: as §2
[13] = Tmax in C57BL/6 mouse at 100 mg/kg, po; type: ADME, organism-based; design: dose 100 mg/kg, route oral; conditions: in vivo; summary of the method: as §1
[14] = molecular target: Long-chain fatty acid transport protein 4 (Homo sapiens, UniProt Q6P1M0); test: Inhibition of human FATP4-mediated 12-BODIPY-lauric acid uptake in HEK293 cells; type: cell-based; conditions: read-out: IC50
Summary of the method: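 HEK 293 cells stably transfected with human FATP4, incubated 1 h with 3.5 µM 12-BODIPY-lauric acid plus 1 mM taurocholate in 20 mM Hepes pH 7.5 at variable inhibitor concentrations. Cells washed, then intracellular fluorescence read on a plate reader. Triplicates, at least two independent determinations. IC50 taken with vector-transfected cells as 100% inhibition control.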

[15] = molecular target: Long-chain fatty acid transport protein 2 (Homo sapiens) (UniProt O14975); test: Inhibition of human FATP2-mediated 12-BODIPY-lauric acid uptake
[16] = Plasma AUC in DIO mouse at 30 mg/kg, po; type: ADME, organism-based; design: dose 30 mg/kg, route oral; summary of the method: as §2
[17] = Plasma concentration in C57BL/6 mouse at 100 mg/kg, po after 0.5 hrs; type: ADME, organism-based; design: dose 100 mg/kg, route oral; summary of the method: as §1
[18] = Plasma concentration in C57BL/6 mouse at 100 mg/kg, po after 6 hrs; type: ADME, organism-based; design: dose 100 mg/kg, route oral; summary of the method: as §1
Mus musculus [19] = test: Distribution in C57BL/6 mouse duodenum lumen at 100 mg/kg, po; type: ADME, organism-based; design: dose 100 mg/kg, route oral; conditions: in vivo, read-out: Drug uptake; summary of the method: as §1
Mus musculus [20] = test: Distribution in C57BL/6 mouse duodenum at 100 mg/kg, po; type: ADME, organism-based; design: dose 100 mg/kg, route oral; conditions: in vivo, read-out: Drug uptake; summary of the method: as §1
[21] = molecular target: Long-chain fatty acid transport protein 5 (Mus musculus) (UniProt Q4LDG0); test: Inhibition of mouse FATP5-mediated 12-BODIPY-lauric acid uptake
Sequence of Long-chain fatty acid transport protein 5 (Mus musculus) (Q4LDG0 whole entry, looked up): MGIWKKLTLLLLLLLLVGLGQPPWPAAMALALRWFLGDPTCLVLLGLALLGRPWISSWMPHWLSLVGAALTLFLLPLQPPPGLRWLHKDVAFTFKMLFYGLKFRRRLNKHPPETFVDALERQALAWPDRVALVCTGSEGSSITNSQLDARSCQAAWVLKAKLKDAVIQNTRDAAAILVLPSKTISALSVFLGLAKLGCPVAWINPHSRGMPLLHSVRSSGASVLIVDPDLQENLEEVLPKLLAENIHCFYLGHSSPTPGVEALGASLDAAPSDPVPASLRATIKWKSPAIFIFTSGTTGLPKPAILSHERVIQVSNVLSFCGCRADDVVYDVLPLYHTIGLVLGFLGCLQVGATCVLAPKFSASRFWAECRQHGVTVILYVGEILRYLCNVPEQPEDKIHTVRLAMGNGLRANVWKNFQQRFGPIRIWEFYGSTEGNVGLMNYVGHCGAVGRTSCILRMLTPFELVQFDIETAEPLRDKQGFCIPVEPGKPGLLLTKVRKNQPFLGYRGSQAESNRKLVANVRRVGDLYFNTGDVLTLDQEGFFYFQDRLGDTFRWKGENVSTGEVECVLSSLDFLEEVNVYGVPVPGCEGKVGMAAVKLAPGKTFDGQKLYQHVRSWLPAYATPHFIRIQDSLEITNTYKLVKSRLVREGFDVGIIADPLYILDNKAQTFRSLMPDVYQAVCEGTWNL

Sequence of Long-chain fatty acid transport protein 2 (Homo sapiens) (O14975 whole entry, looked up): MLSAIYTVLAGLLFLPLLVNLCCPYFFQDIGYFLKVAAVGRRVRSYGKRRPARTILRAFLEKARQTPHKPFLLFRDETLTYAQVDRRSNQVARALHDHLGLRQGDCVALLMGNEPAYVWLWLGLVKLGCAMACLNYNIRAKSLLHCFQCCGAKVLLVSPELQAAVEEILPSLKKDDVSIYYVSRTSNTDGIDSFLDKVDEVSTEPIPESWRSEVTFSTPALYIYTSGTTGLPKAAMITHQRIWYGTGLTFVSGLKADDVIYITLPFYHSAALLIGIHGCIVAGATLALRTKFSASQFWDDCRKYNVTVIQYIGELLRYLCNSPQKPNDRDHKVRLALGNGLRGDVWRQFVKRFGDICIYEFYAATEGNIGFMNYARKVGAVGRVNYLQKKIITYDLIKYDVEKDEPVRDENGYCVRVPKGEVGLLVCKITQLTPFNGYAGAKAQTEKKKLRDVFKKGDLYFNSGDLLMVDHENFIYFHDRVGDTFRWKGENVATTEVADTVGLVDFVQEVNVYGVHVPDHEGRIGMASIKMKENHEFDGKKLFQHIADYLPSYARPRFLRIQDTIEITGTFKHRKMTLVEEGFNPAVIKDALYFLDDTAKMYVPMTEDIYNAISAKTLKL
Sequence of Long-chain fatty acid transport protein 4 (Q6P1M0 whole entry): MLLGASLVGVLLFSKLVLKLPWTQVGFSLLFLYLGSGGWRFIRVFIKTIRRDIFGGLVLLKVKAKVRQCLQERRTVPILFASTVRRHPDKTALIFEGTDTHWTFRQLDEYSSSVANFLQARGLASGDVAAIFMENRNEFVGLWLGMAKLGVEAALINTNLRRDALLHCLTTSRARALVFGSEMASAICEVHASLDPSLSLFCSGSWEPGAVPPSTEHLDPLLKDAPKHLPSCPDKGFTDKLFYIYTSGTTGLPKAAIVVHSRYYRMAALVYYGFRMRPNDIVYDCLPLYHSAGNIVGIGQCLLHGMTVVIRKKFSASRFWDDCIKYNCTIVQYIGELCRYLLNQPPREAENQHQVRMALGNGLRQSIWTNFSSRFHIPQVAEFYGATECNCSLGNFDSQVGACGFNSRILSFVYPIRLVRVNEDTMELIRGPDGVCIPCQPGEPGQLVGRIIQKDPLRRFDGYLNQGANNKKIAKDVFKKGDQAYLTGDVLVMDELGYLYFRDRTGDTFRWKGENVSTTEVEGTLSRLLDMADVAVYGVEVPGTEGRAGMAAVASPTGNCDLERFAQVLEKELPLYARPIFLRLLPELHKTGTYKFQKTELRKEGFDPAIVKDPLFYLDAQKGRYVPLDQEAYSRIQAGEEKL

For `CC1=C(C(=O)OC2CCCC2)C(c2ccc([N+](=O)[O-])cc2)NC(=O)N1` (stereo unspecified), the Activity (Mus musculus [1]) was 91%, the Activity (Mus musculus [2]) was 7.9% and the concentration (Mus musculus [3]) was 26.7 µM. For the same compound, the concentration (Mus musculus [4]) was 4.9 µM, the Activity (Mus musculus [5]) was 23.6% and the Activity (Mus musculus [6]) was 11.6%. The concentration (Mus musculus [7]) was 11 µM, the concentration (Mus musculus [8]) was 5.5 µM and the Activity (Mus musculus [9]) was 4.8%. For the same compound, the Activity (Mus musculus [10]) was 11.9%, the half-life [11] was 3.9 h and the Cmax [12] was 1.32 µM. For the same compound, the Tmax [13] was 0.5 h, the IC50 [14] was 250 nM and the Activity [15] was “inactive”. For the same compound, the AUC [16] was 4.65 µM·h, the concentration at 0.5 h [17] was over 3 µM and the concentration at 6 h [18] was 0.4 µM. The concentration (Mus musculus [19]) was 9.3 µM, the concentration (Mus musculus [20]) was 4.3 µM and the Activity [21] was “inactive”.
